Assay results collected from several papers.
Each line is one published result; the experiments were not run side by side.
Target: Testis-specific serine/threonine-protein kinase 2 (TSSK2, Homo sapiens, UniProt Q96PF2)
One construct used (Q96PF2 1-358): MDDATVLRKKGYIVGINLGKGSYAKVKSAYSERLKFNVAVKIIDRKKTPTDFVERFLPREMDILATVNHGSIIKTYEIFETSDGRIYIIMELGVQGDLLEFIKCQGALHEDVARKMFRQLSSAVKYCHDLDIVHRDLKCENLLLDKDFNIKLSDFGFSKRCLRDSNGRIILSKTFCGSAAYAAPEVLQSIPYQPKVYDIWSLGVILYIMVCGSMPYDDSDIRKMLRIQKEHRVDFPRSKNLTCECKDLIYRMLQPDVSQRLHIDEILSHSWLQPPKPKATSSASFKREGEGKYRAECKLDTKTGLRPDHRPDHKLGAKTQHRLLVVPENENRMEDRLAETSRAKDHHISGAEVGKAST

`O=C1NC(=O)c2cc(Nc3ccc(F)cc3)c(Nc3ccc(F)cc3)cc21` has a remaining signal of 97.2% (cell-free assay; 0.5 µM).
`CCN(CC)c1ccc(C2=NNC(=O)CC2C)cc1[N+](=O)[O-]` (centres unmarked) has a remaining activity of 96% (enzyme activity; inhibitor; 10 µM).
The inhibition of `CN1CC(Oc2cnc(C#N)cc2-c2ccn3nc(NC(=O)C4CC4)cc3c2)C1` is reported as 0% (enzyme activity; inhibitor; 1 µM).
`CCCOc1ccc(OC)c(F)c1C(=O)c1ccc(C(=O)N[C@@H]2CNC[C@H]2NC(=O)c2ccc3[nH]ncc3c2)cc1` gave a remaining activity of 87% (enzyme activity; inhibitor; 10 µM).
With `CCN(CC)CCNC(=O)c1c(C)[nH]c(/C=C2\C(=O)Nc3ccc(F)cc32)c1C` the inhibition was 0% (enzyme activity; inhibitor; 0.3 µM).
The remaining activity of `Cc1sc(C(=O)NC2COC2)cc1-n1cc(NC(=O)Nc2c(F)cccc2Cl)cn1` is reported as 84.7% (enzyme activity; inhibitor; 10 µM).
For `CCOc1cc(-c2nncn2C)ccc1Nc1ncc2cc(C)nc(NCC(C)(C)C)c2n1`, the inhibition was less than 15% (enzyme activity; inhibitor; FRET; 1 µM).
The inhibition of `Cc1ccc(Nc2nccc(N(C)c3ccc4c(C)n(C)nc4c3)n2)cc1S(N)(=O)=O` is reported as 0% (enzyme activity; inhibitor; 0.3 µM).
For `O=C(Nc1cnn(-c2csc(C(=O)NC3COC3)c2)c1)Nc1ccccc1Cl`, the remaining activity was 91.5% (enzyme activity; inhibitor; 5 µM).
`COc1cc(Cl)c(C(=O)N[C@@H](CN[C@H]2CC[C@@H](N)CC2)Cc2ccc(C#N)cc2)cc1-c1ccc(CN[C@H](C)c2ccc(C)cc2)o1` has a remaining activity of 101% (enzyme activity; inhibitor; 1 µM).
With `COc1cc2ncnc(Nc3ccc(Oc4ccccc4)c(C)c3C)c2cc1OC` the inhibition was 3% (enzyme activity; inhibitor; 1 µM).
`CNC(=O)c1cc(Oc2ccc(NC(=O)Nc3ccc(Cl)c(C(F)(F)F)c3)cc2)ccn1` gave an inhibition of -1% (enzyme activity; inhibitor; 10 µM).
`CC(C)(C)c1nc(-c2cccc(NS(=O)(=O)c3c(F)cccc3F)c2F)c(-c2ccnc(N)n2)s1` has a remaining activity of 86% (enzyme activity; inhibitor; radiometric; 1 µM).
`O=C1Nc2ccc(Cl)cc2C1=Cc1cc(Cl)c(O)c(Cl)c1` has a remaining signal of 94.4% (cell-free assay; 0.5 µM).
